Measured values: BindingDB's records for doi:10.1021/np300764u (Heinrich-Heine University, 2013)

Columns and labels:
[1] = target: Receptor tyrosine-protein kinase erbB-2 (Homo sapiens, UniProt P04626); assay: Inhibition of ERBB2 (unknown origin)
In short: (§1)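 Biochemical (cell-free) assay within a panel of 24 protein kinases. Results reported as IC50 values. Procedure as described in earlier work.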

Ephrin type-B receptor 4 = target: T1, Ephrin type-B receptor 4 (Homo sapiens, UniProt P54760); assay: Inhibition of EPHB4 (unknown origin); in short: as §1
T1 sequence (P54760 whole entry): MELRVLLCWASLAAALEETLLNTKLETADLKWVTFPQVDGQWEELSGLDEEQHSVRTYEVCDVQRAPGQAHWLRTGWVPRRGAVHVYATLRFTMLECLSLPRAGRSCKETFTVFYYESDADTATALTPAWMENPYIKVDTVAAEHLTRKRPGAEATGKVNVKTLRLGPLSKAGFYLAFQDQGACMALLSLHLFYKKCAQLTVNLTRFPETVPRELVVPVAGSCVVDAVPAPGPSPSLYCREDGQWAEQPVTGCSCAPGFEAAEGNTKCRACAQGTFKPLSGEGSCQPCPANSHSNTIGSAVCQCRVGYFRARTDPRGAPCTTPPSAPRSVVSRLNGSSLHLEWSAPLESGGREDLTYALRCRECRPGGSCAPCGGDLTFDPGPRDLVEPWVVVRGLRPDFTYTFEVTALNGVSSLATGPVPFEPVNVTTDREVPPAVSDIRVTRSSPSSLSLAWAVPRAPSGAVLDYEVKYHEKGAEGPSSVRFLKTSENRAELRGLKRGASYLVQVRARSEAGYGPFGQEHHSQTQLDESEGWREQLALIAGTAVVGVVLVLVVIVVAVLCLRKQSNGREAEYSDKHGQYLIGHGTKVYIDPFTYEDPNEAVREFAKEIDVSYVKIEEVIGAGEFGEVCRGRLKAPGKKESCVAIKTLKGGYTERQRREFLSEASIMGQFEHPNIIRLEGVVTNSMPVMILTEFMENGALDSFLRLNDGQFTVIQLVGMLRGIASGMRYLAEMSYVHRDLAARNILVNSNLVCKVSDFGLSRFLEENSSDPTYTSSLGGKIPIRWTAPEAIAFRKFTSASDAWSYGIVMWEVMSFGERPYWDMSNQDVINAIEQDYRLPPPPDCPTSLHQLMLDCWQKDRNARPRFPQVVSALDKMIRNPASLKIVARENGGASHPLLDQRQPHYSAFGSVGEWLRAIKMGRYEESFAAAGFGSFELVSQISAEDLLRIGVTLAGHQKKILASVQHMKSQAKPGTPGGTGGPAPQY

Chain of Receptor tyrosine-protein kinase erbB-2 (P04626 whole entry): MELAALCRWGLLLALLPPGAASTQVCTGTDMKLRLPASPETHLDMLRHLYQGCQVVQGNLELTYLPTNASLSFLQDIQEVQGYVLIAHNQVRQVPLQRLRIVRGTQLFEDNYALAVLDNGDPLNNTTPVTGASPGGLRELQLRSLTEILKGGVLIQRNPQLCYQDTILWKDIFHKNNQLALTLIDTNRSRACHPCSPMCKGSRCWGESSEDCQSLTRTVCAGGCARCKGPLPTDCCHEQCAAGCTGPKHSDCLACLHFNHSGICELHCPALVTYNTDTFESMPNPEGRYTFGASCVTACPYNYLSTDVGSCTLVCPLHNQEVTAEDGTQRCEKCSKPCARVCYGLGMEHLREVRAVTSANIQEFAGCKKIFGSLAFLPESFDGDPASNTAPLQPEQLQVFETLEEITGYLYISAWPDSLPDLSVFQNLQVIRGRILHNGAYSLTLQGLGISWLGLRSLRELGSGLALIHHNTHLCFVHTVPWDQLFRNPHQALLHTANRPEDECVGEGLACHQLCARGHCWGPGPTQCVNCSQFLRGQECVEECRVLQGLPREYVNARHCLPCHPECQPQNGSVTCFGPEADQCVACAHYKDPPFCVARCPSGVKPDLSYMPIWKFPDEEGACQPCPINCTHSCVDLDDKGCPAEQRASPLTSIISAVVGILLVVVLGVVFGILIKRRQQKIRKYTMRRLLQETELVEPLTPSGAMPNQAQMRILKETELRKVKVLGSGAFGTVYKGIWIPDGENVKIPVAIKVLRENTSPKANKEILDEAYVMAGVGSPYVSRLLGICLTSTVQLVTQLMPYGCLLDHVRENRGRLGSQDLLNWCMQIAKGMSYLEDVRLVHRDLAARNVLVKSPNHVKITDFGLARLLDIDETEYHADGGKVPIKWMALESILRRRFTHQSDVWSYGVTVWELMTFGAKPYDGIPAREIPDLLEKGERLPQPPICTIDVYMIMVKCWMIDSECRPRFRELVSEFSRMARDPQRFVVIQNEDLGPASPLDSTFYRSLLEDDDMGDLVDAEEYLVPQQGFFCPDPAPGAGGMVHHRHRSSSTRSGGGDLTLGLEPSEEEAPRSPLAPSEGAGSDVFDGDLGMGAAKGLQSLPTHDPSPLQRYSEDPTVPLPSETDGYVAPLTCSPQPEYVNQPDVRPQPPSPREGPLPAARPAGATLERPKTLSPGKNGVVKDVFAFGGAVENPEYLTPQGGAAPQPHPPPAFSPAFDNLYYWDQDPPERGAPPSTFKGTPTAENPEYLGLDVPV

Compound | IC50 [1] [nM] | IC50 (Ephrin type-B receptor 4) [nM]
O=NC(Cc1cc(Br)c(O)c(-c2cc(CC(N=O)C(=O)NCCc3ccc(O)c(Br)c3)cc(Br)c2O)c1)C(=O)NCCc1ccc(O)c(Br)c1 (stereo not drawn) [BASTADIN 3] | 2100 | –
O=NC(Cc1cc(Br)c(O)c(Oc2ccc(CCNC(=O)C(Cc3cc(Br)c(O)c(-c4cc(CC(N=O)C(=O)NCCc5ccc(O)c(Br)c5)cc(Br)c4O)c3)N=O)cc2Br)c1)C(=O)NCCc1ccc(O)c(Br)c1 (stereo not drawn) [Sesquibastadin 1] | 2100 | 3400
